Measured values taken from article PMC9732910 (Genes & Development, 2022).
“Also recorded” adds a separate entry of the source. *1 amine or outer side, *2 acyl side, *3 side chain or, on linkers, in order; H or OH if unused. Where a SMILES comes first, the peptide text is derived from it. Bridges are numbered along the chain shown (N, C = ends). Primed or numbered codes have the meaning given here. Where no end group is shown, it is not given here. The star is where a group is joined. Lys(Biotin) = O=C(CCCC[C@@H]1SC[C@@H]2NC(=O)N[C@@H]21)NCCCC[C@H](N[*:1])C(=O)[*:2]; PEG3′ = PEG3 spacer coupled to the N-terminus before Fmoc-Lys(Biotin); FITC = O=C1OC2(c3ccc(O)cc3Oc3cc(O)ccc32)c2ccc(NC(=S)*)cc21; mXylylene = c1cc(C[*:1])cc(C[*:2])c1

T1: KLHL20^K498A (Homo sapiens, UniProt Q9Y2M5, K498A)
T1 sequence (Q9Y2M5 317-603 K498A): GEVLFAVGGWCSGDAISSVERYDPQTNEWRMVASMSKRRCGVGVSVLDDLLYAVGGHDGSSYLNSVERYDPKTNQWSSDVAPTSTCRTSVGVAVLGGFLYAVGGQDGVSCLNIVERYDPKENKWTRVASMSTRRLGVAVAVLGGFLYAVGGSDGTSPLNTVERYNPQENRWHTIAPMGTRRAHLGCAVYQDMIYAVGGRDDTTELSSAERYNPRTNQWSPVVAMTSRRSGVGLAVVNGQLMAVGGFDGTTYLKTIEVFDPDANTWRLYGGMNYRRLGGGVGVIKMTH

T2: KLHL20 (Homo sapiens, UniProt Q9Y2M5)
T2 sequence (Q9Y2M5 1-609): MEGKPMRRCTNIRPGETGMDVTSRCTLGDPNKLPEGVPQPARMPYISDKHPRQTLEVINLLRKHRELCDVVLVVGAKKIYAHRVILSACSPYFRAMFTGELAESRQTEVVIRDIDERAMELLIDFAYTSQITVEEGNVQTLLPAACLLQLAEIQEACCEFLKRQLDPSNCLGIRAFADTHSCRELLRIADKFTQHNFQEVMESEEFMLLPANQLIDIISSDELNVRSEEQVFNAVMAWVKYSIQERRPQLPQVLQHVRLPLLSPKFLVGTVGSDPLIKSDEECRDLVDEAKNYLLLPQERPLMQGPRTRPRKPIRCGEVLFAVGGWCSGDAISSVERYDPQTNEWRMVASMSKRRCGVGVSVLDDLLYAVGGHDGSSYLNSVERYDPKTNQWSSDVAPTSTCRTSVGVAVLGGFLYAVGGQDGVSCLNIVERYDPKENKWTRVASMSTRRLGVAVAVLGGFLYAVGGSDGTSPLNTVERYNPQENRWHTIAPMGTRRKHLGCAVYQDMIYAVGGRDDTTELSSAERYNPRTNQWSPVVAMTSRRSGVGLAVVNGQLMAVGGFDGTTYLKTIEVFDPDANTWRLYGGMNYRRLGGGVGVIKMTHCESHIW

T3: KLHL20^H499G (Homo sapiens, UniProt Q9Y2M5, H499G)
T3 sequence (Q9Y2M5 317-603 H499G): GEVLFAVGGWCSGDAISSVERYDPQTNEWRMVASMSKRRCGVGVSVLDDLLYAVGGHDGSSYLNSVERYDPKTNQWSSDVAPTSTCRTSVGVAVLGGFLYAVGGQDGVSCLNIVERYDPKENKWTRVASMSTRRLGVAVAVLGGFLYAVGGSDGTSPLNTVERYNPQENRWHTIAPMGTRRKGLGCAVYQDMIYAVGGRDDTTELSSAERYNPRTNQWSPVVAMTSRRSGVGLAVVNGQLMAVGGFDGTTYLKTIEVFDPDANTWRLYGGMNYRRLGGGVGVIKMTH

T4: KLHL20^L592G (Homo sapiens, UniProt Q9Y2M5, L592G)
T4 sequence (Q9Y2M5 317-603 L592G): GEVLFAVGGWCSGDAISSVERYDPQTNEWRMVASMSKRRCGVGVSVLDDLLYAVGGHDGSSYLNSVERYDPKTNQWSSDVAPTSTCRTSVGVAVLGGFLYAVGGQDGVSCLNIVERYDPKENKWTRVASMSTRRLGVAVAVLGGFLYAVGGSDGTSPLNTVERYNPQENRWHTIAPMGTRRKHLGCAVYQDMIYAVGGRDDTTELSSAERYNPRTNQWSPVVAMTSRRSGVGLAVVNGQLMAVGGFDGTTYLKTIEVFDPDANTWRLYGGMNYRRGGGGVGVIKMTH

T5: KLHL12 (Homo sapiens, UniProt Q53G59)
T5 sequence (Q53G59 1-568): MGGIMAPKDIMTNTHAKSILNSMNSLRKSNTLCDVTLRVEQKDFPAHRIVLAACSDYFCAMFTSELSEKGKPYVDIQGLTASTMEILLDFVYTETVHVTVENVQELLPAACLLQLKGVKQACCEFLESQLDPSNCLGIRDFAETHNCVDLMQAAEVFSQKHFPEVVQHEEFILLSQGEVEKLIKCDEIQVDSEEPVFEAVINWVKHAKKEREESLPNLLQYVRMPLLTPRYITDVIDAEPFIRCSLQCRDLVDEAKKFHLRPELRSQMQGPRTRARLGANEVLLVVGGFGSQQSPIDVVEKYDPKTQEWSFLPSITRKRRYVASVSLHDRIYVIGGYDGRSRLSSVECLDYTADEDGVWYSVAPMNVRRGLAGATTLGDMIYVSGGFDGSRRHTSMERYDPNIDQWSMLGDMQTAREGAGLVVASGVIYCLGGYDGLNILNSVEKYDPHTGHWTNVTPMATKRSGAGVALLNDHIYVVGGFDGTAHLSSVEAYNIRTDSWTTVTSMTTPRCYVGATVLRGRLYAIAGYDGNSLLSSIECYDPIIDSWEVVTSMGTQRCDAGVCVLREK

T6: KLHL20 Kelch domain (human, UniProt Q9Y2M5 317-603)
T6 sequence (looked up): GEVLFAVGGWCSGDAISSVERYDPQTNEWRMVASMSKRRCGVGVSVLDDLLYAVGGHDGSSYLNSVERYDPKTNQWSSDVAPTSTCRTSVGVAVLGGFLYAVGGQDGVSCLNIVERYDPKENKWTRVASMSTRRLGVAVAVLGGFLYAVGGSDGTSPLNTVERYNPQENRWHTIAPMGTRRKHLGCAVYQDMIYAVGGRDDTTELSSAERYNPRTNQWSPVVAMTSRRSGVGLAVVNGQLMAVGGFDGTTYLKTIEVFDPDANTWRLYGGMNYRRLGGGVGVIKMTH

B1: FITC-labeled macrocycle CPDLVC (peptide)
peptide: {FITC}-CPDLVC-NH2
modifications: linker 1-6 via mXylylene
B2: FITC-labeled BTR2000 (macrocycle CPDLC) (peptide)
peptide: {FITC}-CPDLC-NH2
modifications: linker 1-5 via mXylylene
B3: FITC-labeled linear LPDLV peptide (peptide)
peptide: {FITC}-LPDLV-NH2

Key:
BRD2, BRD3, and BRD4 = assay: Degradation of BET proteins BRD2, BRD3 and BRD4 in PC3 cells; format: cell-based, human; conditions: 5 μM, 4 h
Summary of the method: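 PC3 cells in DMEM with 10% FBS were plated in 24-well plates 24 h before dosing. They got fresh medium with 5 μM test compound or reference degraders, or DMSO as reference, for 4 h. Cells were washed in TBS/0.05% Tween 20 and lysed in Tris pH 7.5, NaCl, deoxycholate, glycerol, Triton X-100 and inhibitor buffer. BET proteins were read by Western blot.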

KLHL20^K498A = molecular target: T1, KLHL20^K498A; assay: FP binding to KLHL20 Kelch mutant K498A; conditions: FITC-labeled BTR2000
Summary of the method: (§1)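 His-tagged wild-type or quick-change point-mutant KLHL20 Kelch domain was expressed in E. coli Rosetta (DE3) (0.3 mM IPTG, 18°C overnight). It was Ni-NTA purified and dialysed into TBS pH 7.5 with 1 mM DTT. Protein at 0–15 μM was incubated with 20 nM FITC-labelled peptide for 30 min at 4°C in 1× TBS/1 mM DTT. FP was read at 485/528 nm; LAAAV peptide served as negative control.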

KLHL20 [1] = molecular target: T2, KLHL20; assay: MS-based proteomics of pull-down eluates from PC3 lysates; format: binding; conditions: N = 3, control called PGL control in Table S1
Summary of the method: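 NeutrAvidin Dynabeads were blocked with 0.1% BSA for 2 h at 4°C and loaded with 430 nM biotinylated compound for 1 h at 4°C. PC3 lysate (1:7 diluted, 1.6 mg/mL total protein, TBS/1 mM DTT/0.1% BSA/inhibitors) was bound for 1 h at 4°C. Beads were washed three times, eluted in Laemmli/5% BME and in-gel trypsin-digested. Eluates were analysed by LC-MS/MS with label-free quantification.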

KLHL20 [2] = molecular target: T2, KLHL20; format: binding; conditions: PC3 lysates, immobilized compound
Summary of the method: (§2)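 Biotinylated test compound (430 nM) was captured on BSA-blocked NeutrAvidin magnetic beads for 1 h at 4°C. Beads were incubated with PC3 lysate diluted 1:7 to 1.6 mg/mL total protein in TBS, 1 mM DTT, 0.1% BSA and protease/phosphatase inhibitors for 1 h at 4°C. After three TBS/DTT/BSA washes, bound proteins were eluted in Laemmli buffer with 5% BME for Western blotting.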

KLHL20^H499G = molecular target: T3, KLHL20^H499G; assay: FP binding to KLHL20 Kelch mutant H499G; conditions: FITC-labeled BTR2000
KLHL20^L592G = molecular target: T4, KLHL20^L592G; assay: FP binding to KLHL20 Kelch mutant L592G; conditions: FITC-labeled BTR2000
Summary of the method: as §1

KLHL12 = molecular target: T5, KLHL12; format: binding; conditions: PC3 lysates, immobilized compound
Summary of the method: as §2

hTERT-BJ1 cells = assay: Cytotoxicity in normal human cell line, CellTiter-Glo 2.0; format: cell-based; conditions: hTERT-BJ1, 24h, 72h and 96h
Summary of the method: (§3)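 Cells kept in DMEM with 10% FBS and seeded in 96-well plates at 50% confluency 24 h before treatment. Medium was then replaced with fresh medium holding the test compound at varying concentrations, or an equal volume of DMSO as negative control. Viable cell titre was read at the end of treatment by CellTiter-Glo 2.0 luminescence.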

PC3 cells = assay: Cell proliferation, CellTiter-Glo 2.0, PC3; format: cell-based, human; conditions: PC3, 24, 72, and 96 h
Summary of the method: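 PC3 prostate cancer cells in DMEM with 10% FBS were seeded in 96-well plates at 50% confluency 24 h beforehand. They were switched to fresh medium with different concentrations of test compound or reference degraders (DMSO-volume negative control) for 24, 72 and 96 h. Cell titre was measured by CellTiter-Glo 2.0 luminescence; SD, N = 3.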

MDA-MB-231 cells = assay: Cell proliferation, CellTiter-Glo 2.0, MDA-MB-231; format: cell-based, human; conditions: MDA-MB-231, 24h, 72h and 96h
Summary of the method: as §3

KLHL20 Kelch domain = molecular target: T6, KLHL20 Kelch domain; assay: fluorescence polarisation

Molecule | BET protein degradation (BRD2, BRD3, and BRD4) | enrichment / binding of KLHL20 in pull-down (KLHL20 [2]) | Kd (KLHL20 Kelch domain) | also measured
COc1cc(C(=O)NCCOCCOCCOCCNC(=O)C[C@@H]2N=C(c3ccc(Cl)cc3)c3c(sc(C)c3C)-n3c(C)nnc32)ccc1NC(=O)[C@@H]1N[C@@H](CC(C)(C)C)[C@](C#N)(c2ccc(Cl)cc2F)[C@H]1c1cccc(Cl)c1F [A1874] | not effective; also recorded: ineffective |  |  | 
CC(C)C[C@@H]1NC(=O)[C@H](CC(=O)O)NC(=O)[C@@H]2CCCN2C(=O)[C@@H](NC(=S)Nc2ccc3c(c2)C(=O)OC32c3ccc(O)cc3Oc3cc(O)ccc32)CSCc2cccc(c2)CSC[C@@H](C(N)=O)NC1=O [BTR2000] ({FITC}-CPDLC-NH2; linker 1-5 via mXylylene) |  | successfully enriched KLHL20 |  | binding to KLHL20^K498A relative to wild type (KLHL20^K498A): important for BTR2000 binding; log2 fold change BTR2000/CPGAC of KLHL20 (KLHL20 [1]): 11; binding to KLHL20 H499 mutant relative to wild type (KLHL20^H499G): more prominent loss in binding; binding to KLHL20^L592G relative to wild type (KLHL20^L592G): more prominent loss in binding; enrichment of KLHL12 in pull-down (KLHL12): not KLHL12
Cc1ncsc1-c1ccc(CNC(=O)[C@@H]2C[C@@H](O)CN2C(=O)[C@@H](NC(=O)COCCOCCOCCNC(=O)C[C@@H]2N=C(c3ccc(Cl)cc3)c3c(sc(C)c3C)-n3c(C)nnc32)C(C)(C)C)cc1 [MZ1] | showed efficacy |  |  | normal cell cytotoxicity (hTERT-BJ1 cells): some degree of cytotoxicity; cell growth inhibition (PC3 cells): higher efficiency than BTR2004; cell growth inhibition (MDA-MB-231 cells): higher efficiency than BTR2004
Cc1sc2c(c1C)C(c1ccc(Cl)cc1)=N[C@@H](CC(=O)NCCCCNC(=O)COc1cccc3c1C(=O)N(C1CCC(=O)NC1=O)C3=O)c1nnc(C)n1-2 (stereo partly shown) [dBET1] | showed efficacy |  |  | normal cell cytotoxicity (hTERT-BJ1 cells): some degree of cytotoxicity
CPGAC: cyclized double-mutant of BTR2000 used as pull-down control ({Lys(Biotin)-PEG3′}-CPGAC-NH2; linker 1-5 via mXylylene) |  | no binding to KLHL20 |  | 
cyclized CPDAC: BTR2000 with the leucine mutated; KLHL20-binding deficient cyclized peptide (CPDAC-NH2; linker 1-5 via mXylylene) |  | no binding to KLHL20 |  | 
cyclized CPGLC: BTR2000 with the aspartic acid mutated; KLHL20-binding deficient cyclized peptide ({Lys(Biotin)-PEG3′}-CPGLC-NH2; linker 1-5 via mXylylene) |  | no binding to KLHL20 |  | 
B1 |  |  | ~600 nM | 
B2 |  |  | ~600 nM | 
B3 |  |  | > 5000 nM | 
